By Kd is commonly meant the equilibrium constant for the complex coming apart. As usually defined, the pKa is the pH at which an ionisable group is half protonated. What is called Ki is the equilibrium dissociation constant of an inhibitor or competing ligand from its target.

The text below walks through data of ChEMBL document CHEMBL1154785, “Identification of critical ligand binding determinants in Mycobacterium tuberculosis adenosine-5'-phosphosulfate reductase” (J Med Chem, 2009).

Series [1] in a line: Binding affinity to Mycobacterium tuberculosis adenosine-5'-phosphosulfate reductase assessed as S-sulfocysteine formation at pH 5.5 by single turnover method in absence of thioredoxin.
Series [2] can be described thus: Dissociation constant, pKa at pH 6 to 9.5. The class given is physicochemical.
Series [3] in a line: Displacement of [35S]APS from Mycobacterium tuberculosis adenosine-5'-phosphosulfate reductase by liquid scintillation counting. Put shortly:
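Purified enzyme; reduction of ³⁵S-APS to sulfite at 30 °C in 100 mM bis-tris propane pH 7.5, 5 mM DTT and 10 μM thioredoxin. Quenched with 2% charcoal containing 20 mM Na₂SO₃, then ³⁵S-sulfite in the supernatant counted by scintillation. k_obs taken at varied inhibitor levels with [³⁵S-APS] ≪ K1/2, fit to competitive inhibition (Ki taken as Kd). At least two independent experiments.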
(In a radioligand displacement assay an active substance lowers the binding of a labelled ligand.)

A short description of series [4]: Binding affinity to Mycobacterium tuberculosis adenosine-5'-phosphosulfate reductase assessed as S-sulfocysteine formation at pH 7.5 by single turnover method in absence of MgCl2.
The nature of series [5]: Binding affinity to Mycobacterium tuberculosis adenosine-5'-phosphosulfate reductase assessed as S-sulfocysteine formation at pH 7.5 by single turnover method in presence of 0.5 mM MgCl2.
Series [6] can be described thus: Binding affinity to Mycobacterium tuberculosis adenosine-5'-phosphosulfate reductase assessed as S-sulfocysteine formation at pH 7.5 by single turnover method in presence of 2 mM MgCl2.
The subject of series [7] is Mycobacterium tuberculosis. Description: Ratio of Kd for Mycobacterium tuberculosis adenosine-5'-phosphosulfate reductase in presence of 0.5 mM MgCl2 to Kd Mycobacterium tuberculosis adenosine-5'-phosphosulfate reductase in absence of MgCl2.
The subject of series [8] is Mycobacterium tuberculosis. Description: Ratio of Kd for Mycobacterium tuberculosis adenosine-5'-phosphosulfate reductase in presence of 2 mM MgCl2 to Kd Mycobacterium tuberculosis adenosine-5'-phosphosulfate reductase in absence of MgCl2.
The nature of series [9]: Binding affinity to Mycobacterium tuberculosis adenosine-5'-phosphosulfate reductase assessed as S-sulfocysteine formation at pH 7.5 by single turnover method.
A short description of series [10]: Binding affinity to Mycobacterium tuberculosis adenosine-5'-phosphosulfate reductase assessed as S-sulfocysteine formation at pH 9 by single turnover method.
Series [11] is described as follows: Dissociation constant, pKa in solution. It counts as physicochemical.
Series [12] concerns Mycobacterium tuberculosis. Description: Ratio of Kcat to Km of Mycobacterium tuberculosis adenosine-5'-phosphosulfate reductase. Particulars: tested as the 35S-labelled form.

SMILES strings stand for the structures.

With `Nc1ncnc2c1ncn2[C@@H]1O[C@H](COP(=O)(S)OP(=O)(O)O)[C@@H](O)[C@H]1O` (stereo partly specified), in [1], the Kd amounted to 0.8 µM.

Turning to `O[C@@H]1[C@H](O)[C@H](O)CO[C@H]1O` [RIBOSE (PYRANOSE)], in series [1], the Kd amounted to 680000 µM.

As to `Nc1[nH]cnc2ncnc1-2` [ADENINE], in [1], the Kd was at least 90000 µM.

Consider `Nc1ncnc2c1ncn2[C@@H]1O[C@H](COP(=O)(O)O)[C@@H](O)[C@H]1O` [ADENOSINE PHOSPHATE], for which the Kd in [1] came to 5.4 µM; in series [3], 5.4 µM; in [4] it was 5.4 µM; in [5] it was 21 µM; in series [6] it was 31 µM. This molecule yielded a pKa in series [2] of 8.1. For the same molecule, the Ratio in [7] and in series [8] was 5 in each case.

Turning to `Nc1ncnc2c1ncn2[C@@H]1O[C@H](COP(=O)(S)OS(=O)(=O)O)[C@@H](O)[C@H]1O` (mixture of isomers), the equilibrium dissociation constant (Kd) in [1] turned out to be 43 µM.

Consider `Nc1ncnc2c1ncn2[C@@H]1O[C@H](COP(=O)(O)NP(=O)(O)O)[C@@H](O)[C@H]1O`, for which the results for the Kd in series [1], in series [9] and in series [10] were 260 µM, 257 µM and 110 µM, respectively.

As for `Nc1ncnc2c1ncn2[C@@H]1O[C@H](COP(=O)(O)C(F)(F)P(=O)(O)O)[C@@H](O)[C@H]1O`, the Kd in series [1] stood at 13 µM.

`Nc1ncnc2c1ncn2[C@@H]1O[C@H](COP(=O)(O)CP(=O)(O)O)[C@@H](O)[C@H]1O` [PHOSPHOMETHYLPHOSPHONIC ACID ADENOSYL ESTER]: the Kd in series [1] came to 27 µM.

`O=P(O)(O)O` [PHOSPHORIC ACID]: the equilibrium dissociation constant (Kd) in [1] was 66000 µM.

Regarding `O=P(O)(O)OC[C@H]1O[C@@H](O)[C@H](O)[C@@H]1O`, in series [1], the Kd turned out to be 93 µM.

With `Nc1ncnc2c1ncn2[C@@H]1O[C@H](COP(=O)(O)OP(=O)(O)O)[C@@H](O)[C@H]1O` [ADENOSINE DIPHOSPHATE], the Kd was determined as 4.3 µM in [1], 4.3 µM in [4], 7.3 µM in series [5] and 20 µM in [6]. The pKa in series [2] was found to be 6.4. Besides, the Ratio in series [7] and in series [8] was 5 in each case.

Turning to `Nc1ncnc2c1ncn2[C@@H]1O[C@H](COP(O)(O)=S)[C@@H](O)[C@H]1O`, the Kd in [1] was determined as 3.3 µM. Besides, the pKa in series [2] and in [11] was 7.7 in each case.

On to `Nc1ncnc2c1ncn2[C@@H]1O[C@H](CO)[C@@H](OP(=O)(O)O)[C@H]1O`, for which the dissociation constant Kd in [1] came out at 3200 µM.

`O=S(=O)(O)O` [SULFURIC ACID]: the Kd in series [1] is at least 310000 µM.

Turning to `Nc1ncnc2c1ncn2[C@@H]1O[C@H](COP(N)(=O)O)[C@@H](O)[C@H]1O`, the Kd in [1] is 100 µM; in series [9] it was 100 µM; in [10] it was 82 µM.

As for `Nc1ncnc2c1ncn2[C@@H]1O[C@H](CO)[C@@H](O)[C@H]1O` [ADENOSINE], the equilibrium dissociation constant (Kd) in series [1] was found to be 3000 µM.

Consider `Nc1ncnc2c1ncn2[C@@H]1O[C@H](COP(=O)(O)OS(=O)(=O)O)[C@@H](O)[C@H]1O`, for which, in series [1], the Kd came to 0.2 µM and the Ki was determined as 0.2 µM. Also, the kcat/Km in series [12] was found to be 2 ×10⁶ /M/s.

On to `Nc1ncnc2c1ncn2[C@@H]1O[C@H](COP(=O)(O)O)[C@@H](OP(=O)(O)O)[C@H]1O`, for which the Kd in series [1] was found to be 770 µM.

In the case of `Nc1ncnc2c1ncn2[C@@H]1O[C@H](COP(=O)(O)CS(=O)(=O)O)[C@@H](O)[C@H]1O`, in series [1], the Kd was 700 µM.

On to `Nc1ncnc2c1ncn2[C@@H]1O[C@H](COP(=O)(O)OP(=O)(O)S)[C@@H](O)[C@H]1O` (stereo partly specified), for which the Kd in [1] was determined as 0.15 µM. The results for the pKa in series [2] and in [11] were 5.8 and 5.2, respectively.

As for `Nc1ncnc2c1ncn2[C@@H]1O[C@H](COP(=O)(O)OP(N)(=O)O)[C@@H](O)[C@H]1O`, the Kd is 410 µM in series [1], 410 µM in [9] and 56.8 µM in series [10].
